Laboratory results: PMC12591034 (RSC Advances, 2025)

Assays:
Assay type in all cases: cell-based
[1] = test system: NO production in LPS-stimulated RAW 264.7 macrophage cells; test: Inhibition of NO production in LPS-stimulated RAW 264.7 cells; conditions: Mus musculus, RAW264.7, read-out: IC50 Inhibition of NO-production
In short: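 RAW 264.7 murine macrophages were stimulated with LPS. NO release was measured as nitrite in the culture medium by the Griess reaction. Results are given as mean ± SD from three independent experiments. IC50 was estimated by curve fitting.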

[2] = test system: A549 (lung) carcinoma cells; test: Cytotoxicity, SRB assay, A549; conditions: Homo sapiens, A549, read-out: IC50 Cytotoxicity A549
In short: (§1)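 Sulforhodamine B (SRB) cytotoxicity assay on human A549 lung, Hep-G2 liver and MCF-7 breast carcinoma cells, run alongside non-cancer HEK-293A embryonic kidney cells. Results are given as mean ± SD from three independent experiments. IC50 was estimated by curve fitting.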

[3] = test system: Hep-G2 (liver) carcinoma cells; test: Cytotoxicity, SRB assay, Hep-G2; conditions: Homo sapiens, HepG2, read-out: IC50 Cytotoxicity Hep-G2
In short: as §1

[4] = test system: MCF-7 (breast) carcinoma cells; test: Cytotoxicity, SRB assay, MCF-7; conditions: Homo sapiens, MCF7, read-out: IC50 Cytotoxicity MCF-7
In short: as §1

[5] = Cytotoxicity, SRB assay, HEK-293A; conditions: human, HEK-293A embryonic kidney cells (normal cells)
[6] = test system: A549, Hep-G2, and MCF-7 human cancer cell lines; test: Cytotoxicity, SRB assay, stated across the cancer cell lines; conditions: tested cell lines
In short: as §1

Compound | IC50 [1] | IC50 [2] | IC50 [3] | IC50 [4] | IC50 [5] | cytotoxic activity in words [6]
C[C@H]1C(=O)CC[C@@H]2[C@]1(C)CC[C@H]1[C@@]2(C)CC[C@@]2(C)[C@@H]3CC(C)(C)CC[C@]3(C)CC[C@]12C [Compound 5, friedelin] | > 100 µM | > 100 µM | > 100 µM | > 100 µM |  | 
C[C@H]1C(=O)CC[C@@H]2[C@]1(C)CC[C@H]1[C@@]2(C)CC[C@@]2(C)[C@@H]3CC(C)(C)CC[C@]3(CO)CC[C@]12C [Compound 7, canophyllol] | 79.9 ± 1.37 µM | 39.3 ± 1.29 µM | 22.4 ± 1.01 µM | 27.4 ± 1.19 µM | 30.1 ± 1.25 µM | 
COC(=O)c1c(C)cc(O)c(C=O)c1O [Compound 17, methyl haematommate] | > 100 µM | > 100 µM | 80.7 ± 3.59 µM | 99.3 ± 6.83 µM | 70.7 ± 4.44 µM | weakly active
Cc1c2ccncc2c(C)c2c1[nH]c1ccccc12 [Ellipticine, reference compound] |  | 1.71 ± 0.08 µM | 1.42 ± 0.08 µM | 1.54 ± 0.04 µM | 1.34 ± 0.08 µM | 
